Experimental data pooled from the literature.
Target: Lymphokine-activated killer T-cell-originated protein kinase (PBK, Homo sapiens, UniProt Q96KB5)
Residues used in one study (Q96KB5 1-322): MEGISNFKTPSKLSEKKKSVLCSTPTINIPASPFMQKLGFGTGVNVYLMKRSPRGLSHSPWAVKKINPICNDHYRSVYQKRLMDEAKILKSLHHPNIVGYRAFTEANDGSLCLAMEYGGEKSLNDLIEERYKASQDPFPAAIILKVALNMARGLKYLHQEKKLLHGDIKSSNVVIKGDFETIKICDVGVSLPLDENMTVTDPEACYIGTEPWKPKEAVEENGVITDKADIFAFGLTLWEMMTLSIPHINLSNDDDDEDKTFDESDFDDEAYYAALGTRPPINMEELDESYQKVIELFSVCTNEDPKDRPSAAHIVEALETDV

CC(C)(C)c1nc2c(s1)c1nc(N)ncc1c1ccc(NS(=O)(=O)c3c(F)cccc3F)c(F)c12 — remaining activity (enzyme activity; inhibitor; radiometric; 1 µM): 92%
Cn1c2c(c3ccccc31)C(C#N)C(C)(C)NC2=O (centres unmarked) — ΔTm (thermal stability; DSF; 10 µM): -0.8 °C
Cc1sc(C(=O)NC2COC2)cc1-n1cc(NC(=O)Nc2c(F)cccc2Cl)cn1 — remaining activity (enzyme activity; inhibitor; 10 µM): 88.5%
O=C1Nc2ccc(Cl)cc2C1=Cc1cc(Cl)c(O)c(Cl)c1 — remaining signal (cell-free assay; 0.5 µM): 86.1%
CC/C(=N\NC(=O)NCc1cccc(O)c1)c1ccc(O)c(C)c1O — inhibition (enzyme activity; inhibitor; 0.1 µM): -7.3%
CC(C)(C)c1nc(-c2cccc(NS(=O)(=O)c3c(F)cccc3F)c2F)c(-c2ccnc(N)n2)s1 — remaining activity (enzyme activity; inhibitor; radiometric; 1 µM): 99%
N#CCCc1ccc2c(c1)-c1[nH]c3ccc([N+](=O)[O-])cc3c1CC(=O)N2 — remaining signal (cell-free assay; 0.5 µM): 95.4%
Cn1c2c(Cl)c(Cl)ccc2c2cc(N)[nH]c(=O)c21 — ΔTm (thermal stability; DSF; 10 µM): 0.6 °C
O=C(Nc1cnn(-c2csc(C(=O)NC3COC3)c2)c1)Nc1c(F)cccc1Cl — remaining activity (enzyme activity; inhibitor; 5 µM): 98.2%
CC(C)(O)[C@H]1CC[C@H](Nc2ccc3ncc(-c4cccc(C(F)(F)F)c4)n3n2)CC1 — remaining activity (enzyme activity; inhibitor; 1 µM): 87.2%
CCN1CCC2(CC1)NC(=O)c1c(c3ccc(Cl)c(Cl)c3n1C)C2C#N (racemic) — ΔTm (thermal stability; DSF; 10 µM): -0.3 °C
